# Measurements: ChEMBL document CHEMBL1932953, “New anthranilic acid based antagonists with high affinity and selectivity for the human cholecystokinin receptor 1 (hCCK1-R)” (J Med Chem, 2011)
# Activity calls are given as the source filed them. The rule behind the calls is not given here.
# Legend:
# [1] = target: T1, Cholecystokinin receptor type A (Rattus norvegicus) (UniProt P30551); test: Displacement of [125I]-BH-CCK8 from CCK1 receptor in Sprague-Dawley rat pancreatic acini at 3 uM after 120 hrs by gamma-counting; details: in the assay text read “after 30 mins” for “after 120 hrs”
# T1 sequence (whole entry): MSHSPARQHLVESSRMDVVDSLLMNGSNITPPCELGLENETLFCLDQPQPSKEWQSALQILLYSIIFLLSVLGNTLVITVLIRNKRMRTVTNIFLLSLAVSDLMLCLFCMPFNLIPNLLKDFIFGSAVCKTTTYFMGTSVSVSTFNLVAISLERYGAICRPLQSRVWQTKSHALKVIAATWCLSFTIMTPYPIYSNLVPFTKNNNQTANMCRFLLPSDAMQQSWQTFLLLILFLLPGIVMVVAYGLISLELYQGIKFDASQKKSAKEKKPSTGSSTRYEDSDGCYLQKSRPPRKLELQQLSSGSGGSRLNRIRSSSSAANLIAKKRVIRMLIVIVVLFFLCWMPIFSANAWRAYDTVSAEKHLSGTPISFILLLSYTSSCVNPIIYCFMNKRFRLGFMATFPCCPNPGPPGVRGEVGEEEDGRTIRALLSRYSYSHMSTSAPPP
# In short: (§1)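 Rats fasted 18–24 h with free water. Acini isolated by enzymatic digestion are incubated with 25 pM [125I]BH-CCK-8 and competitors at 37 °C for 30 min in a shaking bath. Ice-cold Hepes-Ringer pH 7.4 is added, the tubes are centrifuged 5 min at 12500g, and pellet radioactivity is counted. IC50 comes from curve fitting, or ISB% is taken at the top concentration tested.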
# [2] = Displacement of [125I]-BH-CCK8 from CCK2 receptor in Hartley guinea pig cerebral cortex after 120 hrs by gamma-counting; format: tissue-based, Cavia porcellus; details: in the assay text read “after 120 mins” for “after 120 hrs”
# In short: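 Cortical membranes (0.5 mg protein/ml) are incubated with 25 pM [125I]BH-CCK-8 for 120 min at 25 °C. The buffer is 10 mM Hepes, 118 mM NaCl, 4.7 mM KCl, 5 mM MgCl2, 1 mM EGTA, pH 6.5, with 0.2 mg/mL bacitracin. Samples are vacuum-filtered on GF/B and gamma-counted, with nonspecific binding defined with 1 μM CCK-8. IC50 comes from curve fitting, or ISB% is taken at the top concentration tested.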
# [3] = target: T2, Cholecystokinin receptor type A (Rattus norvegicus, UniProt P30551); test: Displacement of [125I]-BH-CCK8 from CCK1 receptor in Sprague-Dawley rat pancreatic acini after 120 hrs by gamma-counting; details: in the assay text read “after 30 mins” for “after 120 hrs”; in short: as §1
# T2 sequence (P30551 whole entry): T1 sequence (whole entry)
# [4] = target: T1, Cholecystokinin receptor type A (Rattus norvegicus); test: Displacement of [125I]-BH-CCK8 from CCK1 receptor in Sprague-Dawley rat pancreatic acini at 10 uM after 120 hrs by gamma-counting; details: in the assay text read “after 30 mins” for “after 120 hrs”; in short: as §1
# [5] = Apparent selectivity index, ratio of IC50 for CCK2 receptor in Hartley guinea pig cerebral cortex to IC50 for CCK1 receptor in Sprague-Dawley rat pancreatic acini; format: tissue-based
# [6] = target: Cholecystokinin receptor type A (Homo sapiens, UniProt P32238, W39A); test: Displacement of [3H]-SR-27897 from human CCK1 W39A mutant receptor expressed in COS7 cells after 60 mins […]; format: cell-based, COS-7
# Sequence of Cholecystokinin receptor type A (Homo sapiens, UniProt P32238, W39A) (P32238 whole entry W39A): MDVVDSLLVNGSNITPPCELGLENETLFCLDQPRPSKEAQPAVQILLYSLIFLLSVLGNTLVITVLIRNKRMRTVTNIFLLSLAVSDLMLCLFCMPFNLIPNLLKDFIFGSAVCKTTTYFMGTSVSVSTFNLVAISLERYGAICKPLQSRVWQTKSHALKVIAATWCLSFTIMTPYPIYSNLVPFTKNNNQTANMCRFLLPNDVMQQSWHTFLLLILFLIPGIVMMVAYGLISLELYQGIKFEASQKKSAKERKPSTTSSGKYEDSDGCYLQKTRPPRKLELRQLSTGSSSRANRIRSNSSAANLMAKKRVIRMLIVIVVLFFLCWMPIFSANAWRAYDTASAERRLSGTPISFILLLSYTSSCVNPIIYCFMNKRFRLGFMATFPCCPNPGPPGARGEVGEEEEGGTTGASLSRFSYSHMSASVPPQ
# In short: (§2)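 Wild-type or mutant receptor cDNA in pRFE-Neo (2 μg/plate) was transiently transfected into COS-7 cells by modified DEAE-dextran, and cells were replated 24 h later. After about 24 h more, cells were incubated 60 min at 37 °C in DMEM with 0.1% BSA, 1.83 nM [3H]SR-27,897 and competitors. Cells were washed in cold PBS with 2% BSA, lysed in 0.1 N NaOH, and counted by scintillation. Values are mean ± SEM, at least three experiments in duplicate.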
# [7] = target: T3, Cholecystokinin receptor type A (Homo sapiens, UniProt P32238); test: Displacement of [3H]-SR-27897 from wild type human CCK1 receptor expressed in COS7 cells after 60 mins […]; format: cell-based, COS-7; in short: as §2
# T3 sequence (P32238 whole entry): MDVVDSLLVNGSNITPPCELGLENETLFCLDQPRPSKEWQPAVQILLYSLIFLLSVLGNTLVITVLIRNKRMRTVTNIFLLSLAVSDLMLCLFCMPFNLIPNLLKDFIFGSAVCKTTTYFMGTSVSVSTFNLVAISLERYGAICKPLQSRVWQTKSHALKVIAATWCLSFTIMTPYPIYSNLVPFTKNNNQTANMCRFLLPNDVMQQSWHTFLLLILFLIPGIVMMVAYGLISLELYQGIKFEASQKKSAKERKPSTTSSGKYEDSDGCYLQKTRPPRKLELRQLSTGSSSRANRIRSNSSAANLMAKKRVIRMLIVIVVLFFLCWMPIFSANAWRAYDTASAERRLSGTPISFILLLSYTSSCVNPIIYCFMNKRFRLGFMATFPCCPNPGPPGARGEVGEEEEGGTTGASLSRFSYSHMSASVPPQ
# [8] = target: T4, Cholecystokinin receptor type A (Homo sapiens) (UniProt P32238); test: Antagonist activity at human CCK1 receptor expressed in COS7 cells assessed as inhibition of (Thr,Nle)-CCK9-induced inositol phosphate production using myo-2-[3H]inositol after 60 mins by scintillation counting; format: functional, cell-based; details: COS-7
# T4 sequence (whole entry): T3 sequence (P32238 whole entry)
# In short: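 COS-7 cells transiently transfected (DEAE-dextran) with receptor cDNA are labelled overnight with 2 μCi/ml myo-2-[3H]inositol. They are preincubated 30 min in DMEM with 20 mM LiCl at 37 °C, then incubated 60 min at 37 °C in PI buffer pH 7.45 with ligands at various concentrations. Inositol phosphates are separated on Dowex AG 1-X8 formate columns and counted by β scintillation.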
# [9] = Antagonist activity at CCK1 receptor in Hartley guinea pig gall bladder assessed as inhibition of CCK8-induced contraction; format: functional, tissue-based, Cavia porcellus
# In short: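 Circular smooth-muscle strips (about 3 mm × 15 mm) in Krebs–Henseleit at 32 °C, gassed 95% O2/5% CO2, resting tension 0.5 g, isometric recording. After 60 min equilibration with washes every 15 min, antagonist or vehicle is given 5 min before a submaximal (70–80%) CCK-8 concentration. Response is % inhibition of contraction, and IC50 comes from the regression line.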
# [10] = target: Cholecystokinin receptor type A (Homo sapiens, UniProt P32238, R197A); test: Displacement of [3H]-SR-27897 from human CCK1 R197A mutant receptor expressed in COS7 cells after 60 mins […]; format: cell-based, COS-7; in short: as §2
# Sequence of Cholecystokinin receptor type A (Homo sapiens, UniProt P32238, R197A) (P32238 whole entry R197A): as the sequence (P32238 whole entry W39A) above, with A39W, R197A counted along it
# [11] = target: Cholecystokinin receptor type A (Homo sapiens, UniProt P32238, N333A); test: Displacement of [125I]-BH-JMV-179 from human CCK1 receptor N333A mutant expressed in COS7 cells after 60 mins by gamma counting; format: cell-based, COS-7
# Sequence of Cholecystokinin receptor type A (Homo sapiens, UniProt P32238, N333A) (P32238 whole entry N333A): as the sequence (P32238 whole entry W39A) above, with A39W, N333A counted along it
# In short: (§3)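 Transiently transfected COS-7 cells (DMEM, 5% FCS, 37 °C, 5% CO2) were given 2 μg/plate pRFE-Neo vector carrying wild-type or mutant receptor cDNA by modified DEAE-dextran, then replated after 24 h. About 24 h later, cells were washed (PBS pH 6.95, 0.1% BSA) and incubated 60 min at 37 °C with 71 pM 125I-BH-(Thr,Nle)CCK-9 ± competitors. After cold washes, cells were lysed in 0.1 N NaOH and gamma-counted.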
# [12] = target: T5, Gastrin/cholecystokinin type B receptor (Homo sapiens, UniProt P32239); test: Displacement of [125I]BH-(Thr,-Nle)-CCK-9 from human CCK2 receptor expressed in COS-7 cells after 60 mins by gamma counting; format: cell-based
# T5 sequence (P32239 whole entry): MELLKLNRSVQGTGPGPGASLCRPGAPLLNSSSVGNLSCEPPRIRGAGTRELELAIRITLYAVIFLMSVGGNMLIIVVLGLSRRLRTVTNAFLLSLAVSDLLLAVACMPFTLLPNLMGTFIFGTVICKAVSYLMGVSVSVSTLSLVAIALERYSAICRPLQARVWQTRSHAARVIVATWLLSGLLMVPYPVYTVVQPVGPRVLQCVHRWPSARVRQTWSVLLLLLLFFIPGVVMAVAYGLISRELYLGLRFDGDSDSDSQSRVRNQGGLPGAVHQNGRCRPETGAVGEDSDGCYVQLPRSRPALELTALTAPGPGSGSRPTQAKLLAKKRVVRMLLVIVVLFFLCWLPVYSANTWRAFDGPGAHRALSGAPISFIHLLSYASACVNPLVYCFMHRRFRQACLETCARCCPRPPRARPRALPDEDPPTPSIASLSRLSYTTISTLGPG
# [13] = target: Cholecystokinin receptor type A (Homo sapiens, UniProt P32238, I352A); test: Displacement of [3H]-SR-27897 from human CCK1 I352A mutant receptor expressed in COS7 cells after 60 mins […]; format: cell-based, COS-7; in short: as §2
# Sequence of Cholecystokinin receptor type A (Homo sapiens, UniProt P32238, I352A) (P32238 whole entry I352A): as the sequence (P32238 whole entry W39A) above, with A39W, I352A counted along it
# Cavia porcellus [14] = test: Inhibition of CCK8-induced gall bladder contraction in iv dosed Hartley guinea pig administered 2 mins before CCK8 challenge; format: functional; details: read-out: ID50 (the source's name)
# In short: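 Male Hartley guinea pigs (400–450 g) are fasted 48 h and anaesthetised with urethane 1.5 g/kg ip. Jugular vein and trachea are cannulated. Test agents are given iv at different doses 2 min before CCK-8 10 ng/kg iv. The read-out is % reduction of contraction area, and […] comes from the regression of inhibition against log dose.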
# [15] = target: Cholecystokinin receptor type A (Homo sapiens, UniProt P32238, M195A); test: Displacement of [3H]-SR-27897 from human CCK1 M195A mutant receptor expressed in COS7 cells after 60 mins […]; format: cell-based, COS-7; in short: as §2
# Sequence of Cholecystokinin receptor type A (Homo sapiens, UniProt P32238, M195A) (P32238 whole entry M195A): as the sequence (P32238 whole entry W39A) above, with A39W, M195A counted along it
# [16] = target: T3, Cholecystokinin receptor type A; test: Displacement of [125I]BH-(Thr,-Nle)-CCK-9 from human CCK1 receptor expressed in COS-7 cells after 60 mins by gamma counting; format: cell-based
# [17] = target: Cholecystokinin receptor type A (Homo sapiens, UniProt P32238, F107A); test: Displacement of [3H]-SR-27897 from human CCK1 F107A mutant receptor expressed in COS7 cells after 60 mins […]; format: cell-based, COS-7; in short: as §2
# Sequence of Cholecystokinin receptor type A (Homo sapiens, UniProt P32238, F107A) (P32238 whole entry F107A): as the sequence (P32238 whole entry W39A) above, with A39W, F107A counted along it
# [18] = target: Cholecystokinin receptor type A (Homo sapiens, UniProt P32238, F330A); test: Displacement of [3H]-SR-27897 from human CCK1 F330A mutant receptor expressed in COS7 cells after 60 mins […]; format: cell-based, COS-7; in short: as §2
# Sequence of Cholecystokinin receptor type A (Homo sapiens, UniProt P32238, F330A) (P32238 whole entry F330A): as the sequence (P32238 whole entry W39A) above, with A39W, F330A counted along it
# [19] = target: T3, Cholecystokinin receptor type A; test: Displacement of [125I]-BH-JMV-179 from wild type human CCK1 receptor expressed in COS7 cells after 60 mins by gamma counting; format: cell-based, COS-7; in short: as §3
# [20] = target: Cholecystokinin receptor type A (Homo sapiens, UniProt P32238, R336A); test: Displacement of [3H]-SR-27897 from human CCK1 R336A mutant receptor expressed in COS7 cells after 60 mins […]; format: cell-based, COS-7; in short: as §2
# Sequence of Cholecystokinin receptor type A (Homo sapiens, UniProt P32238, R336A) (P32238 whole entry R336A): as the sequence (P32238 whole entry W39A) above, with A39W, R336A counted along it
# Cavia porcellus [21] = species on record: Cavia porcellus; test: Displacement of [125I]-BH-CCK8 from CCK2 receptor in Hartley guinea pig cerebral cortex at 30 uM […] by gamma-counting; format: tissue-based
# Homo sapiens = species on record: Homo sapiens; test: Apparent selectivity index, ratio of Ki for human CCK2 receptor to Ki for human CCK1 receptor
smiles,measurement,setting,value
CCOC(=O)C(CCc1ccccc1)NC(=O)c1ccccc1NC(=O)c1cc2ccccc2[nH]1 (racemic),inhibition,[1],24%
same,IC50,[2],Not Active
O=C(Nc1ccccc1C(=O)NC(C(=O)O)c1ccccc1)c1cc2ccccc2[nH]1 (racemic),IC50,[3],317 nM
O=C(Nc1ccccc1C(=O)NC(CCCCc1ccccc1)C(=O)O)c1cc2ccccc2[nH]1 (racemic),inhibition,[4],39%
NC(=O)C(CCc1ccccc1)NC(=O)c1ccccc1NC(=O)c1cc2ccccc2[nH]1 (racemic),inhibition,[1],inactive
O=C(Nc1ccccc1C(=O)NC(CCCc1ccccc1)C(=O)O)c1cc2ccccc2[nH]1 (racemic),Ratio IC50,[5],6
same,IC50,[3],107 nM
same,IC50,[2]; read-out: IC50,600 nM
CC(CCc1ccccc1)NC(=O)c1ccccc1NC(=O)c1cc2ccccc2[nH]1 (racemic),IC50,[2],Not Active
same,inhibition,[4],36%
O=C(Nc1ccccc1C(=O)N[C@H](CCc1ccccc1)C(=O)O)c1cc2ccccc2[nH]1,Ki,[6],3.7 nM
same,Ki,[7],5.8 nM
same,inhibition,[8],Active
same,IC50,[9],43.9 nM
same,IC50,[3],9.5 nM
same,Ki,[10],19.6 nM
same,Ki,[11],5 nM
same,Ki,[12],1000 nM
same,Ki,[13],39.1 nM
same,ED50,Cavia porcellus [14],0.35 µmol/kg
same,Ki,[15],7.6 nM
same,IC50,[2]; read-out: IC50,3800 nM
same,Ki,[16],2.3 nM
same,Ki,[17],3.8 nM
same,Ki,[18],4.9 nM
same,Ki,[19],0.32 nM
same,Ki,[20],522 nM
O=C(Nc1ccccc1C(=O)N[C@@H](CCc1ccccc1)C(=O)O)c1cc2ccccc2[nH]1,inhibition,[8],Active
same,IC50,[9],420 nM
same,IC50,[3],313 nM
same,Ki,[12],1000 nM
same,IC50,[2]; read-out: IC50,7900 nM
same,Ki,[16],973 nM
O=C(Nc1ccccc1C(=O)NC(CCc1ccccc1)C(=O)NO)c1cc2ccccc2[nH]1 (racemic),inhibition,Cavia porcellus [21],37%
same,IC50,[3],419 nM
O=C(Nc1ccccc1C(=O)NC(Cc1ccccc1)C(=O)O)c1cc2ccccc2[nH]1 (racemic),Ratio IC50,[5],83
same,Ratio Ki,Homo sapiens,368
same,Ki,[12],22000 nM
same,IC50,[2]; read-out: IC50,16400 nM
same,Ki,[16],59.8 nM
O=C(Nc1ccccc1C(=O)NC(CCc1ccccc1)C(=O)O)c1cc2ccccc2[nH]1 (racemic),Ratio IC50,[5],324
same,inhibition,[8],Active
same,IC50,[9],48.9 nM
same,Ratio Ki,Homo sapiens,3900
same,IC50,[3],15.7 nM
same,Ki,[12],15300 nM
same,IC50,[2]; read-out: IC50,5100 nM
same,Ki,[16],3.9 nM
O=C(Nc1ccccc1NC(=O)C(CCc1ccccc1)C(=O)O)c1cc2ccccc2[nH]1 (racemic),Ratio IC50,[5],8
same,IC50,[3],717 nM
same,IC50,[2]; read-out: IC50,6200 nM
